Article PMC3351161 (Nucleic Acids Research, 2012)

Columns and labels:
[1] = test system: Strep-tagged Mdc1–FHA domain (amino acids 1–154); assay: SILAC pull-down of Mdc1–FHA interaction partners, −IR versus +IR; type: binding, human; conditions: 10 Gy IR
Procedure, shortened: (§1)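 U2OS cells stably carry a doxycycline-inducible, C-terminally Strep-tagged FHA domain (aa 1–154) or empty plasmid. They are SILAC-labelled (Lys0/Arg0, Lys4/Arg6, Lys8/Arg10) in dialyzed FBS, induced 16 h, then given 10 Gy IR for 30 min. Lysis in pH 7.5 Tris/NP-40 buffer with phosphatase and protease inhibitors, Strep-Tactin capture, pooled eluates on 4–20% SDS-PAGE, in-gel trypsin digestion. Analysis by nano-LC Orbitrap Velos MS and MaxQuant (FDR <1%). Read-out is normalized log2 SILAC ratios; 1:1:1 ratios count as background binders.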

[2] = test system: Mdc1–FHA domain; assay: Detection of proposed partners in Mdc1–FHA pull-down / co-immunoprecipitation; type: binding, human; conditions: for detection in fraction pulled down by Mdc1–FHA domain: mass spectrometry; for detection by western blot in Mdc1–FHA pull-down / co-IP: U2OS, 10 Gy IR or untreated
[3] = test system: Mdc1–FHA WT and T4A mutant domains; assay: SILAC pull-down, wild-type versus T4A Mdc1–FHA domain after IR; type: binding, human; conditions: IR-treated cells
Procedure, shortened: as §1

[4] = test system: immunoprecipitated human ATM; assay: In vitro ATM kinase assay of recombinant Mdc1 fragments; type: biochemical; conditions: 0.5 mM ATP, γ-[32P]ATP, 30 min at 30°C, autoradiography
[5] = test system: Mdc1 Thr-4 / Thr-98 phosphorylation; assay: MS quantitation of Mdc1–FHA phosphorylation site occupancy; type: cell-based, human
[6] = test system: Myc-tagged Mdc1 (1–800); assay: Co-immunoprecipitation of Flag- and Myc-tagged Mdc1; type: cell-based, human; conditions: transiently transfected 293T cells, anti-Flag IP, anti-Myc immunoblot
Procedure, shortened: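 Human Mdc1 residues 1–800, C-terminally tagged with HA/FLAG or Myc, in a pcDNA3.1(+) vector. HEK 293T cells grown in D-MEM with 10% FCS and streptomycin/penicillin (100 U/ml). Transfected with FuGene 6 or calcium phosphate. Immunoprecipitation on anti-FLAG M2 affinity gel; Myc-tagged partner detected by immunoblot with rabbit polyclonal c-Myc antibody.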

DNA damage binding protein 1 [DDB1]
decrease of interaction with the MDC1–FHA domain in the presence of DNA damage [1]: > 2.5 fold

DDB1- and Cul4-associated factor 1 [DCAF1]
decrease of interaction with the MDC1–FHA domain in the presence of DNA damage [1]: > 2.5 fold

ATM: ataxia telangiectasia-mutated kinase
detection in fraction pulled down by Mdc1–FHA domain [2]: could not detect peptides
detection by western blot in Mdc1–FHA pull-down / co-IP [2]: unable to detect

Chk2: DNA damage kinase
detection in fraction pulled down by Mdc1–FHA domain [2]: could not detect peptides
detection by western blot in Mdc1–FHA pull-down / co-IP [2]: unable to detect

MDC1: endogenous Mdc1 as interaction partner of its own FHA domain
interaction with wild-type compared to T4A FHA domain (in words) [3]: interacts with the wild-type fragment

B1: Rad51: repair protein (protein)
chain: MAMQMQLEANADTSVEEESFGPQPISRLEQCGINANDVKKLEEAGFHTVEAVAYAPKKELINIKGISEAKADKILAEAAKLVPMGFTTATEFHQRRSEIIQITTGSKELDKLLQGGIETGSITEMFGEFRTGKTQICHTLAVTCQLPIDRGGGEGKAMYIDTEGTFRPERLLAVAERYGLSGSDVLDNVAYARAFNTDHQTQLLYQASAMMVESRYALLIVDSATALYRTDYSGRGELSARQMHLARFLRMLLRLADEFGVAVVITNQVVAQVDGAAMFAADPKKPIGGNIIAHASTTRLYLRKGRGETRICKIYDSPCLPEAEAMFAINADGVGDAKD
detection in fraction pulled down by Mdc1–FHA domain [2]: could not detect peptides

B2: M-1: GST-fusion Mdc1 fragment M-1 (amino acids 1–124) (protein, UniProt Q14676 1-124, looked up, fragment)
chain: MEDTQAIDWDVEEEEETEQSSESLRCNVEPVGRLHIFSGAHGPEKDFPLHLGKNVVGRMPDCSVALPFPSISKQHAEIEILAWDKAPILRDCGSLNGTQILRPPKVLSPGVSHRLRDQELILFA
modifications: GST fusion
phosphorylation by ATM in vitro [4]: ATM only phosphorylated fragment M-1 (amino acids 1–124) and fragment M-4 (amino acids 531–770)

B3: M-1 T4A: M-1 point mutation altering Thr-4 to Ala (protein, UniProt Q14676 1-124, looked up, variant T4A)
chain: MEDAQAIDWDVEEEEETEQSSESLRCNVEPVGRLHIFSGAHGPEKDFPLHLGKNVVGRMPDCSVALPFPSISKQHAEIEILAWDKAPILRDCGSLNGTQILRPPKVLSPGVSHRLRDQELILFA
modifications: GST fusion
phosphorylation by ATM in vitro [4]: could no longer be phosphorylated by ATM in vitro

B4: M-4: GST-fusion Mdc1 fragment M-4 (amino acids 531–770) (protein, UniProt Q14676 531-770, looked up, fragment)
chain: PGSAIIHIKKHQVSVEGTNQTDVKAVGGPAKLLVVSLEEAWPLHGDCETDAEEGTSLTASVVADVRKSQLPAEGDAGAEWAAAVLKQERAHEVGAQGGPPVAQVEQDLPISRENLTDLVVDTDTLGESTQPQREGAQVPTGREREQHVGGTKDSEDNYGDSEDLDLQATQCFLENQGLEAVQSMEDEPTQAFMLTPPQELGPSHCSFQTTGTLDEPWEVLATQPFCLRESEDSETQPFDT
modifications: GST fusion
phosphorylation by ATM in vitro [4]: ATM only phosphorylated fragment M-1 (amino acids 1–124) and fragment M-4 (amino acids 531–770)

B5: Mdc1-FHA domain: C-terminally Strep-tagged Mdc1-FHA domain (amino acids 1–154) (protein)
chain: NVEPVGRLHIFSGAHGPEKDFPLHLGKNVVGRMPDCSVALPFPSISKQHAEIEILAWDKAPILRDCGSLNGTQILRPPKVLSPGVSHRLRDQELILFADLLCQYHRLDVSLP
modifications: left off: GST, end not stated, cleaved
Thr-98 phosphorylation ([5]; MS of tryptic peptide): no phosphorylated form was evident
occupancy rate of phosphorylated Thr-4, after irradiation ([5]; SILAC and extracted ion chromatogram quantitation, after irradiation): 61.5%
occupancy rate of phosphorylated Thr-4, before irradiation ([5]; SILAC and extracted ion chromatogram quantitation, not irradiated): 18.6%

B6: Mdc1 (1–800) R58A: FHA domain R58A mutant of Mdc1 (1–800) (protein, UniProt Q14676 1-800, looked up, variant R58A)
chain: MEDTQAIDWDVEEEEETEQSSESLRCNVEPVGRLHIFSGAHGPEKDFPLHLGKNVVGAMPDCSVALPFPSISKQHAEIEILAWDKAPILRDCGSLNGTQILRPPKVLSPGVSHRLRDQELILFADLLCQYHRLDVSLPFVSRGPLTVEETPRVQGETQPQRLLLAEDSEEEVDFLSERRMVKKSRTTSSSVIVPESDEEGHSPVLGGLGPPFAFNLNSDTDVEEGQQPATEEASSAARRGATVEAKQSEAEVVTEIQLEKDQPLVKERDNDTKVKRGAGNGVVPAGVILERSQPPGEDSDTDVDDDSRPPGRPAEVHLERAQPFGFIDSDTDAEEERIPATPVVIPMKKRKIFHGVGTRGPGAPGLAHLQESQAGSDTDVEEGKAPQAVPLEKSQASMVINSDTDDEEEVSAALTLAHLKESQPAIWNRDAEEDMPQRVVLLQRSQTTTERDSDTDVEEEELPVENREAVLKDHTKIRALVRAHSEKDQPPFGDSDDSVEADKSSPGIHLERSQASTTVDINTQVEKEVPPGSAIIHIKKHQVSVEGTNQTDVKAVGGPAKLLVVSLEEAWPLHGDCETDAEEGTSLTASVVADVRKSQLPAEGDAGAEWAAAVLKQERAHEVGAQGGPPVAQVEQDLPISRENLTDLVVDTDTLGESTQPQREGAQVPTGREREQHVGGTKDSEDNYGDSEDLDLQATQCFLENQGLEAVQSMEDEPTQAFMLTPPQELGPSHCSFQTTGTLDEPWEVLATQPFCLRESEDSETQPFDTHLEAYGPCLSPPRAIPGDQHPESPVHTEPM
interaction of Flag-tagged with Myc-tagged Mdc1 (1–800) [6]: significant reduction of the interaction

B7: Mdc1 (1–800) concomitant mutation of both the FHA domain and Thr-4: T4A/R58A mutant of Mdc1 (1–800) (protein, UniProt Q14676 1-800, looked up, variant T4A R58A)
chain: MEDAQAIDWDVEEEEETEQSSESLRCNVEPVGRLHIFSGAHGPEKDFPLHLGKNVVGAMPDCSVALPFPSISKQHAEIEILAWDKAPILRDCGSLNGTQILRPPKVLSPGVSHRLRDQELILFADLLCQYHRLDVSLPFVSRGPLTVEETPRVQGETQPQRLLLAEDSEEEVDFLSERRMVKKSRTTSSSVIVPESDEEGHSPVLGGLGPPFAFNLNSDTDVEEGQQPATEEASSAARRGATVEAKQSEAEVVTEIQLEKDQPLVKERDNDTKVKRGAGNGVVPAGVILERSQPPGEDSDTDVDDDSRPPGRPAEVHLERAQPFGFIDSDTDAEEERIPATPVVIPMKKRKIFHGVGTRGPGAPGLAHLQESQAGSDTDVEEGKAPQAVPLEKSQASMVINSDTDDEEEVSAALTLAHLKESQPAIWNRDAEEDMPQRVVLLQRSQTTTERDSDTDVEEEELPVENREAVLKDHTKIRALVRAHSEKDQPPFGDSDDSVEADKSSPGIHLERSQASTTVDINTQVEKEVPPGSAIIHIKKHQVSVEGTNQTDVKAVGGPAKLLVVSLEEAWPLHGDCETDAEEGTSLTASVVADVRKSQLPAEGDAGAEWAAAVLKQERAHEVGAQGGPPVAQVEQDLPISRENLTDLVVDTDTLGESTQPQREGAQVPTGREREQHVGGTKDSEDNYGDSEDLDLQATQCFLENQGLEAVQSMEDEPTQAFMLTPPQELGPSHCSFQTTGTLDEPWEVLATQPFCLRESEDSETQPFDTHLEAYGPCLSPPRAIPGDQHPESPVHTEPM
interaction of Flag-tagged with Myc-tagged Mdc1 (1–800) [6]: complete loss of binding

B8: Mdc1 (1–800) T4A: T4A mutant of Mdc1 (1–800) (protein, UniProt Q14676 1-800, looked up, variant T4A)
chain: MEDAQAIDWDVEEEEETEQSSESLRCNVEPVGRLHIFSGAHGPEKDFPLHLGKNVVGRMPDCSVALPFPSISKQHAEIEILAWDKAPILRDCGSLNGTQILRPPKVLSPGVSHRLRDQELILFADLLCQYHRLDVSLPFVSRGPLTVEETPRVQGETQPQRLLLAEDSEEEVDFLSERRMVKKSRTTSSSVIVPESDEEGHSPVLGGLGPPFAFNLNSDTDVEEGQQPATEEASSAARRGATVEAKQSEAEVVTEIQLEKDQPLVKERDNDTKVKRGAGNGVVPAGVILERSQPPGEDSDTDVDDDSRPPGRPAEVHLERAQPFGFIDSDTDAEEERIPATPVVIPMKKRKIFHGVGTRGPGAPGLAHLQESQAGSDTDVEEGKAPQAVPLEKSQASMVINSDTDDEEEVSAALTLAHLKESQPAIWNRDAEEDMPQRVVLLQRSQTTTERDSDTDVEEEELPVENREAVLKDHTKIRALVRAHSEKDQPPFGDSDDSVEADKSSPGIHLERSQASTTVDINTQVEKEVPPGSAIIHIKKHQVSVEGTNQTDVKAVGGPAKLLVVSLEEAWPLHGDCETDAEEGTSLTASVVADVRKSQLPAEGDAGAEWAAAVLKQERAHEVGAQGGPPVAQVEQDLPISRENLTDLVVDTDTLGESTQPQREGAQVPTGREREQHVGGTKDSEDNYGDSEDLDLQATQCFLENQGLEAVQSMEDEPTQAFMLTPPQELGPSHCSFQTTGTLDEPWEVLATQPFCLRESEDSETQPFDTHLEAYGPCLSPPRAIPGDQHPESPVHTEPM
interaction of Flag-tagged with Myc-tagged Mdc1 (1–800) [6]: significant reduction of the interaction
